{"source": "paper PMC3788622", "about": "(Journal of Medicinal Chemistry, 2013)", "key": {"male C57BL/6J mice [1]": {"system": "male C57BL/6J mice", "assay": "Escalating single dose subcutaneous injections: animal weight and behavior", "format": "in vivo, mouse", "conditions": "single sc injection at 1, 3, and 10 mg/kg, observed 9 days", "outline": "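Male C57BL/6J mice, 8 weeks old, were acclimatised 3 days after arrival. Groups of four received one sc dose of 1, 3 or 10 mg/kg in up to 200 μL 25% DMSO/saline. Doses were set by UV/vis using ε 69 500 M–1·cm–1 near 315 nm. Mice were weighed daily for 9 days, then sacrificed. Humane end point was visible duress or weight loss over 15% of starting weight.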"}, "p53 [2]": {"system": "p53", "conditions": "cited from earlier work"}, "male C57BL/6J mice [3]": {"system": "male C57BL/6J mice", "assay": "Histopathology after multiple subcutaneous injections", "format": "in vivo, mouse", "conditions": "1 mg/kg sc every 3 days, three injections"}, "LNCaP xenografts": {"system": "LNCaP xenografts", "conditions": "immunocompromised mice, three sc injections at 1 mg/kg; cited from earlier work"}, "male C57BL/6J mice [4]": {"system": "male C57BL/6J mice", "assay": "Histopathology after single subcutaneous injection", "format": "in vivo, mouse", "outline": "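After the single sc dose (1, 3 or 10 mg/kg, 25% DMSO/saline, 9-day observation), two representative mice per group were fixed in 10% formalin. A veterinary pathologist examined cecum, duodenum, heart, ileum, kidney, liver, lung, pancreas, spleen and stomach, blinded to animal identity.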"}, "male C57BL/6J mice [5]": {"system": "male C57BL/6J mice", "assay": "Serum markers of liver and kidney damage after multiple subcutaneous injections", "format": "in vivo, mouse", "conditions": "1 mg/kg sc every 3 days, three injections", "outline": "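Male C57BL/6J mice, 8 weeks old, were dosed in groups of three with 1 mg/kg sc every 3 days for three injections and sacrificed 2 days after the last. Weight was recorded on injection days and at the end point. Retro-orbital blood was spun at 6000 rpm for 5 min. Serum ALT, AST, total bilirubin, BUN and creatinine were assayed blinded.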"}, "male C57BL/6J mice [6]": {"system": "male C57BL/6J mice", "assay": "Serum markers of liver and kidney damage after single subcutaneous injection", "format": "in vivo, mouse", "conditions": "single sc dose 1, 3, 10 mg/kg; dose stated in the value", "outline": "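All mice from the single sc dose groups (1, 3, 10 mg/kg in 25% DMSO/saline, n = 4, 9-day observation) were bled retro-orbitally. Serum was obtained by centrifugation at 6000 rpm for 5 min. ALT, AST, total bilirubin, BUN and creatinine were measured externally, blinded to animal identity.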"}, "p53 [7]": {"system": "p53", "assay": "p53 protein ELISA", "format": "cell-based", "conditions": "LNCaP cells, 10 μM, 72 h", "outline": "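LNCaP cells were treated with 10 μM test compound for 72 h. Controls were DMSO vehicle and 1 μM doxorubicin for 24 h. RPB1 was measured with an RPB1-specific ELISA kit and total p53 with a pan-p53 ELISA kit, each following the kit instructions, in biological triplicates.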"}}, "note": "“Also recorded” adds a separate entry of the source."}
{"smiles": "CN(CCCNC(=O)c1cccc(C(=O)O)c1)CCCNC(=O)c1cc(NC(=O)c2cc(NC(=O)c3cc(NC(=O)c4nc(NC(=O)[C@H](N)CCNC(=O)c5cc(NC(=O)c6cc(NC(=O)c7cc(NC(=O)c8nccn8C)cn7C)cn6C)cn5C)cn4C)cn3C)cn2C)cn1C", "note": "[Polyamide 1, ImPyPyPy-2-(R)^H2Nγ-ImPyPyPy∼NHMe∼IPA]", "values": [{"measurement": "Weight loss", "setting": "male C57BL/6J mice [1]", "value": "significant weight loss only at 10 mg/kg"}, {"measurement": "Effect on cellular p53 protein", "setting": "p53 [2]", "value": "increase cellular p53 protein"}, {"measurement": "Kidney lesions by histopathology (in words)", "setting": "male C57BL/6J mice [3]", "value": "mild variable tubular attenuation, karyomegaly, and epithelial necrosis and apoptosis"}, {"measurement": "Liver lesions by histopathology (in words)", "setting": "male C57BL/6J mice [3]", "value": "mild multifocal hepatocellular necrosis and apoptosis"}, {"measurement": "Growth of LNCaP xenografts", "setting": "LNCaP xenografts", "value": "suppress the growth of LNCaP xenografts"}, {"measurement": "Liver lesions by histopathology (in words)", "setting": "male C57BL/6J mice [4]; single sc dose 3 mg/kg", "value": "Mild hepatocellular necrosis and apoptosis"}, {"measurement": "Kidney lesions by histopathology (in words)", "setting": "male C57BL/6J mice [4]; single sc dose 10 mg/kg", "value": "Milder tubular regeneration and karyomegaly"}, {"measurement": "Liver lesions by histopathology (in words)", "setting": "male C57BL/6J mice [4]; single sc dose 10 mg/kg", "value": "Mild hepatocellular necrosis and apoptosis"}, {"measurement": "Alteration of liver and kidney serum markers (in words)", "setting": "male C57BL/6J mice [5]", "value": "elevated AST and ALT"}, {"measurement": "Elevation of serum markers of liver and kidney damage (in words)", "setting": "male C57BL/6J mice [6]", "value": "significant elevation of AST, ALT, and total bilirubin at 10 mg/kg; also recorded: moderate elevation of ALT at 3 mg/kg; also recorded: Elevation of creatinine and blood urea nitrogen (BUN) was not observed for any dose level"}, {"measurement": "Cellular level of p53 protein", "setting": "p53 [7]", "value": "increases"}]}
